# In ChEMBL document CHEMBL1151227, “Hyperjovinols A and B: Two new phloroglucinol derivatives from Hypericum jovis with antioxidant activity in cell cultures” (J Nat Prod, 2004):
# Columns and labels:
# [1] = Cytotoxicity against human skin fibroblasts assessed as cell viability by trypan blue exclusion assay relative to control; assay type: cell-based; conditions: fibroblast
# Outline: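 Normal human skin fibroblasts (lab-derived) grown in MEM with 10% FBS to confluency, then exposed to compounds (diluted from DMSO into medium) for 4 h. Viability was judged against untreated cells by Trypan Blue exclusion, with microscopic inspection for cytotoxicity.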
# Fibroblast [2] = assay: Inhibition of endogenous ROS production in human skin fibroblast assessed as DCF-fluorescence at 10 uM after 4 hrs by DCFH-DA assay relative to control; design: scale not given: the % may be the effect or the level left
# Fibroblast [3] = assay: Inhibition of endogenous ROS production in human skin fibroblast assessed as DCF-fluorescence at 100 uM after 4 hrs by DCFH-DA assay relative to control; design: scale not given: the % may be the effect or the level left
SMILES,Activity [1],Activity (Fibroblast [2]) [%],Activity (Fibroblast [3]) [%]
CC(C)=CCCC1(C)CCc2c(cc(O)c(C(=O)C(C)C)c2O)O1 (stereo not given),Non-toxic,94.1,62.4
CC(C)C(=O)c1c(O)cc2c(c1O)C[C@@H]1C(C)(C)CCC[C@@]1(C)O2 [HYPERJOVINOL B],Non-toxic,89.7,57.1
CC(C)=CCCC(C)(O)CCc1c(O)cc(O)c(C(=O)C(C)C)c1O (stereo not given) [HYPERJOVINOL A],Non-toxic,76.1,49.2
Cc1c(C)c2c(c(C)c1O)CCC(C)(C(=O)O)O2 (stereo not given) [TROLOX],,81.4,55.2
CC(C)=CCC/C(C)=C/COc1cc(O)c(C(=O)C(C)C)c(O)c1,Non-toxic,92.2,61.5
CC(C)=CCC/C(C)=C/Cc1c(O)cc(O)c(C(=O)C(C)C)c1O,Non-toxic,79.4,50.8
CC(C)=CCCC1(C)CCc2c(O)cc(O)c(C(=O)C(C)C)c2O1 (stereo not given),Non-toxic,81.5,73
